{"source": "ChEMBL document CHEMBL1240439", "about": "“Synthesis and docking studies of novel benzopyran-2-ones with anticancer activity” (2010)", "type_in_all_cases": "functional", "key": {"SNB-75": {"system": "SNB-75", "test": "Cytotoxicity against human SNB75 cells assessed as cell growth at 10 uM after 48 hrs by sulforhodamine B assay", "details": "SNB-75, 48 h, read-out: Activity"}, "NCI-H23": {"system": "NCI-H23", "test": "Cytotoxicity against human NCI-H23 cells assessed as cell growth at 10 uM after 48 hrs by sulforhodamine B assay", "details": "NCI-H23, 48 h, read-out: Activity"}, "[1]": {"test": "Cytotoxicity against human colon cancer cells after 48 hrs by sulforhodamine B assay", "details": "Cancer cell lines", "summary_of_the_method": "(§1)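 Cells plated at 5000–40,000/well according to doubling time, then held 24 h at 37 °C, 5% CO2, with time-zero plates TCA-fixed. DMSO stocks (400× top concentration) were diluted in medium containing 50 μg/ml gentamycin, giving five 10-fold or ½-log concentrations. After 48 h, adherent cells were fixed in 10% TCA and suspension cells in 16% TCA (final), stained with 0.4% SRB, read at 515 nm. GI50, TGI and LC50 were calculated per cell line.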"}, "K562": {"system": "K562", "test": "Cytotoxicity against human K562 cells assessed as cell growth at 10 uM after 48 hrs by sulforhodamine B assay", "details": "K562, 48 h, read-out: Activity"}, "HCC 2998": {"system": "HCC 2998", "test": "Cytotoxicity against human HCC2998 cells assessed as cell growth at 10 uM after 48 hrs by sulforhodamine B assay", "details": "HCC 2998, 48 h, read-out: Activity"}, "KM12": {"system": "KM12", "test": "Cytotoxicity against human KM12 cells assessed as cell growth at 10 uM after 48 hrs by sulforhodamine B assay", "details": "KM12, 48 h, read-out: Activity"}, "MDA-MB-435": {"system": "MDA-MB-435", "test": "Cytotoxicity against human MDA-MB-435 cells assessed as cell growth at 10 uM after 48 hrs by sulforhodamine B assay", "details": "MDA-MB-435, 48 h, read-out: Activity"}, "[2]": {"test": "Cytotoxicity against human prostate cancer cells after 48 hrs by sulforhodamine B assay", "details": "Cancer cell lines", "summary_of_the_method": "as §1"}, "[3]": {"details": "read-out: LC50 (the source's name)"}}, "data": [{"smiles": "Cc1cc(=O)n(C(=O)COc2ccc3c(-c4ccccc4)cc(=O)oc3c2C)[nH]1", "values": [{"measurement": "growth at 10 µM", "setting": "SNB-75", "value": -35.2, "unit": "%"}, {"measurement": "growth at 10 µM", "setting": "NCI-H23", "value": 1.86, "unit": "%"}, {"measurement": "GI50", "setting": "[1]", "value": 8.98, "unit": "µM"}, {"measurement": "TGI", "setting": "[1]", "value": 32.6, "unit": "µM"}, {"measurement": "CC50", "setting": "[1]; [3]", "value": 64.5, "unit": "µM"}, {"measurement": "growth at 10 µM", "setting": "K562", "value": -24.1, "unit": "%"}, {"measurement": "growth at 10 µM", "setting": "HCC 2998", "value": 17.4, "unit": "%"}, {"measurement": "growth at 10 µM", "setting": "KM12", "value": -12, "unit": "%"}, {"measurement": "growth at 10 µM", "setting": "MDA-MB-435", "value": -39.6, "unit": "%"}, {"measurement": "GI50", "setting": "[2]", "value": 2.38, "unit": "µM"}, {"measurement": "TGI", "setting": "[2]", "value": 5.75, "unit": "µM"}, {"measurement": "CC50", "setting": "[2]; [3]", "value": 29.4, "unit": "µM"}]}]}
